Active and inactive are the calls of the source. No cut-off for these calls is given here.
How the values were obtained:
JC = experiment: Modulatory activity at P-gp in mouse JC cells assessed as lowest drug concentration required to increase intracellular [3H]taxol accumulation pretreated for 30 mins prior to [3H]taxol addition measured after 60 mins by liquid scintillation counting analysis; assay type: cell-based
Outline: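 JC cells were seeded at about 25% confluency and grown 3–4 days to near confluency. Medium was switched to serum-free, and compounds were preincubated for 30 min at 37 °C. About 0.1 µCi [³H]Taxol (75 Ci/mmol) per well followed, for 60 min at 37 °C. Cells were washed twice with ice-cold PBS and lysed in 1% SDS. Intracellular label was counted by liquid scintillation, and the lowest concentration giving maximal accumulation was recorded.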

[1] = Cytotoxicity against mouse JC cells assessed as inhibition of cell survival after 48 hrs by SRB assay; assay type: functional, cell-based
Outline: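 JC (CRL-2116) cells kept in RPMI-1640 with L-glutamine, 10% FBS and 50 μg/ml gentamicin at 37 °C, 5% CO₂. Cells were seeded at about 20% confluency and left 24 h to attach, then exposed to a range of concentrations for 48 h. Cells were PBS-washed, fixed in 10% trichloroacetic acid and stained with 0.4% SRB in 1% acetic acid. Dye was dissolved in 10 mM Tris and absorbance read at 570 nm.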

[2] = Ratio of compound IC50 to paclitaxel IC50 for mouse JC cells after 48 hrs by SRB assay; assay type: functional

Row | SMILES | LED (JC) | IC50 [1] [nM] | Ratio IC50 [2]
1 | COc1ccc(Cn2cc(CCc3cc(OC)c(OC)c(OC)c3)c3c(C)nc(N)nc32)cc1OC | 1.2 µM | 1500 | –
2 | COc1ccccc1Cn1cc(CCc2cc(OC)c(OC)c(OC)c2)c2c(C)nc(N)nc21 | 2 µM | 1000 | 6.6
3 | COc1cc(Cn2cc(CCc3cc(OC)c(OC)c(OC)c3)c3c(C)nc(N)nc32)cc(OC)c1 | 1.5 µM | 3000 | –
4 | COc1ccc(Sc2cn(Cc3ccccc3)c3nc(N)nc(C)c23)cc1 | inactive | 10000 | –
5 | COc1ccccc1Cn1cc(Sc2ccccc2OC)c2c(C)nc(N)nc21 | inactive | 9000 | –
6 | COc1ccccc1Sc1cn(Cc2cc(OC)c(OC)c(OC)c2)c2nc(N)nc(C)c12 | inactive | 3000 | –
7 | Cc1nc(N)nc2c1c(Sc1ccc(Cl)cc1)cn2Cc1ccccc1 | inactive | 7500 | –
8 | COc1ccc(Cn2cc(Sc3ccccc3OC)c3c(C)nc(N)nc32)cc1 | inactive | 2500 | –
